This is a sample that favours compounds with a hit; in the whole collection about 2.6% have one here.
Wnt bcat act = Wnt/beta-catenin pathway activators, primary screen, cell-based, plate reader, single point. Wnt/beta-catenin reporter cell assay, activator. 300,000 tested, 1.2% active. activation, % at 9.35 µM; in the data active means activation above about 30%, passing the limit was not always enough; inconclusive means no clear call, values can overlap the other calls;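 further: 0% = neutral control wells and 100% = positive control wells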
Xi reactivation = activators of inactive X chromosome reactivation, primary screen, imaging, XiGFP fibroblasts, GFP high-content imaging, set 2 | XiGFP mouse fibroblasts, % GFP-positive cells imaging, 3 d; cells co-treated with 5-aza-dC sensitizer; scaled so ellipticine positive control = 100% | activation, % at 7.58 µM | 360,000 tested, 0.055% active;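 active means mean normalized replicate activation at least 10% and every replicate at or above 10%; inconclusive means only one of the two criteria met; inactive means mean below 10% and not all replicates reach 10%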;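 further: 0% = median of on-plate neutral control wells and 100% = ellipticine 6 µM median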
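System: XiGFP fibroblasts, SV40-immortalized. Medium: DMEM plus 5-aza-dC sensitizer. Doses: single point. Timing: 3 d treatment, 15 min room-temperature fixation. Control set: ellipticine 6 µM.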
Vif imaging = HIV Vif self-association inhibitors, primary screen, imaging, HEK293T, single point. HEK293T cells, Vif self-association by quenched fluorescence, 24 h. inhibition, % at 7.49 µM. 340,000 tested, 0.35% active; in the data active means inhibition above about 50%, passing the limit was not always enough; inconclusive means no clear call, values can overlap the other calls; inactive means below about 31%
MITF act = activators of MITF-driven TRPM1 promoter reporter, primary screen, cell-based, SK-MEL-5, luciferase, single point; SK-MEL-5 TRPM1-promoter luciferase, 24 h; % of positive control, neutral wells = 0; activation, % at 12.5 µM; 300,000 tested, 0.75% active; AID 588334, 2011;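 active means mean activation of at least 80% with every replicate also reaching 80%; inconclusive means mean reaches 80% but some replicate falls short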;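 further: 0% = neutral control wells and 100% = parthenolide positive control wells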
esBAF inh = Bmi1 luciferase reporter increase in mESCs, primary screen, esBAF inhibitor project, mouse ES cells, Bmi1 luciferase knock-in, single point | 24 h; 100% = twice the neutral-well signal | reporter increase, % at 12.5 µM | 350,000 tested, 2% active; in the data active means activation above about 40%; inconclusive means no clear call, values can overlap the other calls;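 further: 0% = median of the plate's neutral control wells and 100% = double that signal; a rise in the Bmi1 reporter signal indicates esBAF inhibition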
* = called active by the depositor.

Results for COc1cccc(NC(=O)C[C@H]2CC[C@H]3[C@H](COc4ccc(NC(=O)C5CCCCC5)cc4C(=O)N3C)O2)c1 ?
Xi reactivation: 0.7; esBAF inh: 5.9

Results for CO[C@H]1CN(C)C(=O)c2ccc(NC(=O)Nc3ccccc3)cc2OC[C@H](C)N(C(=O)Nc2c(C)noc2C)C[C@@H]1C ?
Xi reactivation: 0.0

How did O=C(c1ccc2oc(CCCc3ccccc3)nc2c1)N1CCCC1 do in these assays?
Wnt bcat act: 34.7*; Xi reactivation: -0.1; Vif imaging: 4.3; MITF act: 64.0; esBAF inh: 70.9*

How did CC(CCl)n1c(=O)c2ccccc2n1S(C)(=O)=O (centres undefined) do in these assays?
Wnt bcat act: -0.2; Xi reactivation: 0.1

How did CC1CCCCC1NC(=O)c1ccc2c(c1)OCCO2 (centres undefined) do in these assays?
Wnt bcat act: 29.2; Xi reactivation: 0.0; Vif imaging: 3.6; MITF act: 44.7; esBAF inh: 33.0

What do the screens show for `O=C(NCCc1ccccc1)c1n[nH]c2ccccc12`?
Wnt bcat act: 51.9*; Xi reactivation: 0.0; Vif imaging: -7.3; MITF act: 62.8; esBAF inh: 24.3

What do the screens show for `COc1cccc(OC)c1C(=O)Nc1ccc2c(c1)Cc1ccccc1-2`?
Wnt bcat act: 1.3; Xi reactivation: 0.3; Vif imaging: -12.0; MITF act: 18.7

How did COc1ccccc1N1CCN(C(=O)Nc2cccc(Cl)c2)CC1 do in these assays?
Wnt bcat act: -1.7; Vif imaging: -2.3; MITF act: 26.6; esBAF inh: 13.3

How did COc1ccc(-c2cc(-c3ccccc3O)[nH]n2)cc1 do in these assays?
Vif imaging: 8.2; MITF act: 38.1

What do the screens show for `COC(=O)c1ccc(NC(=O)c2ccc(CN3CCOCC3)cc2)cc1`?
Wnt bcat act: -5.4; Vif imaging: -13.3; MITF act: -17.2; esBAF inh: 2.1

What do the screens show for `CCOC(=O)Cc1csc(NC(=O)c2cnc3sc(C)cn3c2=O)n1`?
Wnt bcat act: 2.8; Xi reactivation: -0.1; Vif imaging: -9.3; MITF act: 62.1; esBAF inh: 47.3*

What do the screens show for `O=S(=O)(NCC[C@H]1CC[C@H](NS(=O)(=O)c2ccccc2Cl)[C@@H](CO)O1)c1ccc(F)cc1`?
Xi reactivation: 0.3; esBAF inh: 2.8

What do the screens show for `Cn1cc(C=O)c(-c2ccc3c(c2)OCCCO3)n1`?
Wnt bcat act: 11.3; Xi reactivation: 0.0; Vif imaging: 9.3; MITF act: 48.8; esBAF inh: 29.4

What do the screens show for `CC1(S(=O)(=O)O)CC(=O)c2ccccc2C1=O` (centres undefined)?
Wnt bcat act: 4.9; Xi reactivation: 0.4; Vif imaging: 174.5*; MITF act: -40.5; esBAF inh: 1.9

Results for CC(C)NC(=O)CCc1nnc(Cc2cccc(C(F)(F)F)c2)o1 ?
Wnt bcat act: 3.4; Xi reactivation: 0.0; Vif imaging: 17.2; MITF act: 53.2; esBAF inh: 67.1*

Results for C[C@H](CO)N1C[C@H](C)[C@@H](CN(C)C(=O)Nc2ccc(F)cc2)Oc2ccc(NC(=O)Cc3cn(C)c4ccccc34)cc2CC1=O ?
Xi reactivation: -0.8; esBAF inh: 3.1

How did CO[C@@H]1CC[C@@H]2CCN(C)C(=O)[C@@H](C)CN(C)C(=O)c3cccc(C#N)c3OC[C@H]1O2 do in these assays?
Xi reactivation: 0.2; esBAF inh: 3.8

How did CCCNC(=O)N1CC2(CN(C(=O)c3cnccn3)C2)c2c([nH]c3cc(OC)ccc23)[C@H]1CO do in these assays?
Xi reactivation: 0.1

What do the screens show for `COCCNc1nc2cc(-c3cccc(C(F)(F)F)c3)sc2c(=O)n1C`?
Wnt bcat act: -0.8; Xi reactivation: 0.3; Vif imaging: -2.8; esBAF inh: -11.0

What do the screens show for `CCOc1ccc(NC(=O)c2csc3c2CCCC3)cc1`?
Wnt bcat act: 45.9*; Xi reactivation: 0.0; Vif imaging: -8.7; esBAF inh: 77.5*

How did C[C@@H]1CN([C@@H](C)CO)C(=O)Cc2cc(NS(=O)(=O)c3cccs3)ccc2O[C@@H]1CN(C)Cc1ccc(Cl)c(Cl)c1 do in these assays?
Xi reactivation: 0.5; esBAF inh: 2.1

What do the screens show for `c1ccc(-c2nc(-c3cccs3)[nH]c2-c2ccccc2)cc1`?
Wnt bcat act: -1.4; Vif imaging: -1.1; MITF act: -8.2

Results for Cc1ccc(N2C(=O)[C@@H]3Cc4ccccc4CN3C2=O)cc1 ?
Wnt bcat act: 14.1; Vif imaging: -2.0; MITF act: 41.7; esBAF inh: 55.2*

What do the screens show for `O=C(NOCc1ccccc1)OCc1ccccc1`?
Wnt bcat act: 13.1; Xi reactivation: 0.6; Vif imaging: 1.5; MITF act: inconclusive; esBAF inh: 62.8*

How did O=C(C[C@H]1CC[C@@H](NC(=O)C2CCOCC2)[C@H](CO)O1)NCc1ccncc1 do in these assays?
Xi reactivation: 0.4

Results for O=C(Nc1ccc(F)cc1F)c1ccc2nc(N3CCOCC3)sc2c1 ?
Wnt bcat act: 3.0; Xi reactivation: 0.0; Vif imaging: -8.6; esBAF inh: 41.7*

Results for COc1ccc(OC)c(NC(=O)c2nc(-c3ccccc3)oc2C)c1 ?
Wnt bcat act: -0.8; Xi reactivation: 0.3; Vif imaging: 113.7*; MITF act: -0.8; esBAF inh: -2.1

What do the screens show for `O=C(c1ccncc1)N1CC2(C1)[C@H](c1ccccc1)[C@@H](CO)N2C(=O)c1ccncc1`?
Xi reactivation: 0.3

Results for Cn1cnc(S(=O)(=O)N[C@@H]2C=C[C@@H](CC(=O)NCC3CC3)O[C@H]2CO)c1 ?
Xi reactivation: 0.3; esBAF inh: 0.1

How did O=C(COc1cccc(NC(=O)c2ccco2)c1)c1ccccc1 do in these assays?
Wnt bcat act: 12.1; Vif imaging: -1.3; esBAF inh: 49.6*

What do the screens show for `O=C1c2cccc3c([N+](=O)[O-])ccc(c23)C(=O)N1c1ccccn1`?
Wnt bcat act: -21.7; Vif imaging: 112.9*; esBAF inh: -3.4

What do the screens show for `CN1C(=O)/C(=C/C=C2\SCCN2C)N(C)C1=S`?
Wnt bcat act: -0.8; Xi reactivation: 0.0; Vif imaging: 5.5; MITF act: 70.9; esBAF inh: 66.2*

What do the screens show for `Fc1ccccc1CSc1ncnc2c1ncn2C1CCCCO1` (centres undefined)?
Wnt bcat act: 47.6*; Xi reactivation: 0.1; Vif imaging: -0.5; MITF act: 88.7*; esBAF inh: 38.5

How did Cc1cc(C)n(-c2nnc(NC34CC5CC(CC(C5)C3)C4)nn2)n1 do in these assays?
Xi reactivation: 0.2; Vif imaging: -0.6; MITF act: 138.4*; esBAF inh: 57.6*

How did COc1c2ccoc2nc2c(OC)c(OC[C@@H](O)C(C)(C)O)ccc12 do in these assays?
Wnt bcat act: -1.5; Xi reactivation: 0.1; Vif imaging: 56.8*; MITF act: 2.0; esBAF inh: 7.9

What do the screens show for `CCOc1cc(-c2ccccc2)nc(N)n1`?
MITF act: 24.2; esBAF inh: 46.6*

Screening results deposited in PubChem by Broad Institute.
